Source: ChEMBL document CHEMBL1122831, “Synthesis and structure-activity relationships of novel arylfluoroquinolone antibacterial agents” (1985)
Values after ≈ are worked out from the molar mass of the structure shown.

Tests used:
Assay type in all cases: functional
Streptococcus pyogenes = experiment: Minimum inhibition concentration in vitro determined against Streptococcus pyogenes 930
How it was run: (§1)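 Agar dilution on brain-heart infusion (BHI) agar with twofold dilutions from a 2000 µg/mL stock, giving final test concentrations of 200-0.005 µg/mL. Organisms were grown overnight in BHI broth at 36 °C, and about 10⁴ organisms were inoculated per plate. Plates were incubated 18 h at 36 °C. MIC was the lowest concentration with no visible growth.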

[1] = system: Staphylococcus epidermidis; experiment: Minimum inhibition concentration in vitro determined against Staphylococcus epidermidis 3519; how it was run: as §1
Staphylococcus aureus [2] = experiment: Minimum inhibition concentration in vitro determined against Staphylococcus aureus CMX 686B; how it was run: as §1
Staphylococcus aureus [3] = experiment: Minimum inhibition concentration in vitro determined against Staphylococcus aureus ATCC 6538P; how it was run: as §1
Acinetobacter = experiment: Minimum inhibition concentration in vitro determined against Acinetobacter sp CMX669; how it was run: as §1
Pseudomonas aeruginosa [4] = experiment: Minimum inhibition concentration in vitro determined against Pseudomona aeruginosa 5007; how it was run: as §1
Klebsiella pneumoniae = experiment: Minimum inhibition concentration in vitro determined against Klebsiella pneumoniae 8045; how it was run: as §1
Escherichia coli [5] = experiment: Compound was evaluated for inhibitory activity against Escherichia coli Juhl (in vivo); details: in the assay text read “in vitro” for “in vivo”
Escherichia coli [6] = experiment: Minimum inhibition concentration in vitro determined against Escherichia coli juhl; how it was run: as §1
Mus musculus [7] = experiment: In vivio inhibitory activity against Escherichia coli Juhl after subcutaneous administration in mice; details: sc
How it was run: (§2)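 Female CF-1 mice (~20 g) were infected ip with 0.5 mL of an 18-h BHI culture of E. coli Juhl in 5% hog gastric mucin at 100× LD50. The LD50 had been set beforehand by 10-fold dilutions and Reed-Muench. Compound in water or dilute NaOH was given sc or po, split equally at 1 and 5 h post-infection. Groups of 10 mice got ≥3 doses, with 10 untreated controls. ED50 was calculated from day-6 cumulative mortality by trimmed Logit.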

Mus musculus [8] = experiment: In vivo inhibitory activity of teh compound against Escherichia coli Juhl after peroral administration in mice; details: po; how it was run: as §2
Klebsiella aerogenes = experiment: Minimum inhibition concentration in vitro determined against Enterobacteri aerogenes ATCC 13048; how it was run: as §1
Enterococcus faecium [9] = experiment: Minimum inhibition concentration in vitro determined against Streptococcus faecium ATCC 8043; how it was run: as §1
Pseudomonas aeruginosa [10] = experiment: Minimum inhibition concentration in vitro determined against Pseudomona aeruginosa K799/WT; how it was run: as §1
Enterococcus faecium [11] = experiment: 0 Minimum inhibition concentration was determined against Streptococcus faecium ATCC 8043 (in vitro); how it was run: as §1
Mus musculus [12] = experiment: In vivo inhibitory activity against Escherichia coli Juhl after peroral administration in mice; details: po; how it was run: as §2
[13] = Escherichia coli, read-out: MIC

| Compound | MIC (Streptococcus pyogenes) [mg/L] | MIC [1] [mg/L] | MIC (Staphylococcus aureus [2]) [mg/L] | MIC (Staphylococcus aureus [3]) [mg/L] | MIC (Acinetobacter) [mg/L] | MIC (Pseudomonas aeruginosa [4]) [mg/L] | MIC (Klebsiella pneumoniae) [mg/L] | MIC (Escherichia coli [5]) [mg/L] | MIC (Escherichia coli [6]; [13]) [mg/L] | ED50 (Mus musculus [7]) [mg/kg] | ED50 (Mus musculus [8]) [mg/kg] | MIC (Klebsiella aerogenes) [mg/L] | MIC (Enterococcus faecium [9]) [mg/L] | MIC (Pseudomonas aeruginosa [10]) [mg/L] | MIC (Enterococcus faecium [11]) [mg/L] | ED50 (Mus musculus [12]) [mg/kg] | MIC (Escherichia coli [6]) [mg/L] |
| --- | --- | --- | --- | --- | --- | --- | --- | --- | --- | --- | --- | --- | --- | --- | --- | --- | --- |
| O=C(O)c1cn(-c2ccc(F)cc2)c2cc(N3CCNCC3)c(F)cc2c1=O [SARAFLOXACIN] | 0.78 (≈ 2.02 µM) | 0.39 (≈ 1.01 µM) | 0.2 (≈ 0.519 µM) | 0.2 (≈ 0.519 µM) | 0.2 (≈ 0.519 µM) | 0.39 (≈ 1.01 µM) | 0.02 (≈ 0.0519 µM) | 0.05 (≈ 0.13 µM) | 0.05 (≈ 0.13 µM) | 0.6 | 4.3 | 0.2 (≈ 0.519 µM) | 1.56 (≈ 4.05 µM) | 0.39 (≈ 1.01 µM) |  |  |  |
| CN1CCN(c2cc3c(cc2F)c(=O)c(C(=O)O)cn3-c2ccc3c(c2)OCO3)CC1 | 12.5 (≈ 29.4 µM) | 1.56 (≈ 3.67 µM) | 0.78 (≈ 1.83 µM) | 0.78 (≈ 1.83 µM) | 0.78 (≈ 1.83 µM) | 6.2 (≈ 14.6 µM) | 0.2 (≈ 0.47 µM) |  | 0.78 (≈ 1.83 µM) |  |  | 0.78 (≈ 1.83 µM) |  | 6.2 (≈ 14.6 µM) | 50 (≈ 118 µM) |  |  |
| CCn1cc(C(=O)O)c(=O)c2cc(F)c(N3CCNCC3)cc21 [NORFLOXACIN] | 3.1 (≈ 9.71 µM) | 1.56 (≈ 4.89 µM) | 0.78 (≈ 2.44 µM) | 0.78 (≈ 2.44 µM) | 6.2 (≈ 19.4 µM) | 0.39 (≈ 1.22 µM) | 0.1 (≈ 0.313 µM) |  | 0.1 (≈ 0.313 µM) | 0.6 |  | 0.2 (≈ 0.626 µM) | 0.78 (≈ 2.44 µM) | 0.39 (≈ 1.22 µM) |  | 15.1 | 0.1 (≈ 0.313 µM) |
| CN(C)C1CCN(c2cc3c(cc2F)c(=O)c(C(=O)O)cn3-c2ccc(F)cc2)C1 (configuration not stated) | 3.1 (≈ 7.5 µM) | 0.39 (≈ 0.943 µM) | 0.39 (≈ 0.943 µM) | 0.39 (≈ 0.943 µM) | 0.78 (≈ 1.89 µM) | 25 (≈ 60.5 µM) | 0.2 (≈ 0.484 µM) |  | 0.39 (≈ 0.943 µM) |  |  | 0.78 (≈ 1.89 µM) | 25 (≈ 60.5 µM) | 12.5 (≈ 30.2 µM) |  |  |  |
| O=C(O)c1cn(-c2ccc(F)cc2)c2cc(N3CCOCC3)c(F)cc2c1=O | 1.56 (≈ 4.04 µM) | 0.2 (≈ 0.518 µM) | 0.1 (≈ 0.259 µM) | 0.1 (≈ 0.259 µM) | 0.78 (≈ 2.02 µM) | 3.1 (≈ 8.02 µM) | 0.39 (≈ 1.01 µM) |  | 0.39 (≈ 1.01 µM) |  |  | 0.78 (≈ 2.02 µM) | 1.56 (≈ 4.04 µM) | 3.1 (≈ 8.02 µM) |  |  |  |
| CCCCN1CCN(c2cc3c(cc2F)c(=O)c(C(=O)O)cn3-c2ccc(F)cc2)CC1 | 6.2 (≈ 14 µM) | 1.56 (≈ 3.53 µM) | 0.78 (≈ 1.77 µM) | 0.78 (≈ 1.77 µM) | 3.1 (≈ 7.02 µM) | 12.5 (≈ 28.3 µM) | 0.39 (≈ 0.883 µM) |  | 1.56 (≈ 3.53 µM) |  |  | 1.56 (≈ 3.53 µM) | 12.5 (≈ 28.3 µM) | 12.5 (≈ 28.3 µM) |  |  |  |
| CNC1CCN(c2cc3c(cc2F)c(=O)c(C(=O)O)cn3-c2ccc(F)cc2)C1 (configuration not stated) | 12.5 (≈ 31.3 µM) | 6.2 (≈ 15.5 µM) | 3.1 (≈ 7.76 µM) | 3.1 (≈ 7.76 µM) | 6.2 (≈ 15.5 µM) | 50 (≈ 125 µM) | 0.78 (≈ 1.95 µM) |  | 3.1 (≈ 7.76 µM) |  |  | 3.1 (≈ 7.76 µM) | 25 (≈ 62.6 µM) | 50 (≈ 125 µM) |  |  |  |
| CN1CCN(c2cc3c(cc2F)c(=O)c(C(=O)O)cn3-c2ccc(F)cc2F)CC1 | 0.78 (≈ 1.87 µM) | 0.39 (≈ 0.934 µM) | 0.1 (≈ 0.24 µM) | 0.1 (≈ 0.24 µM) | 0.1 (≈ 0.24 µM) | 1.56 (≈ 3.74 µM) | 0.1 (≈ 0.24 µM) |  | 0.2 (≈ 0.479 µM) |  |  | 0.39 (≈ 0.934 µM) | 0.78 (≈ 1.87 µM) | 1.56 (≈ 3.74 µM) |  |  |  |
| COc1ccc(-n2cc(C(=O)O)c(=O)c3cc(F)c(N4CCN(C)CC4)cc32)cc1 | 50 (≈ 122 µM) | 50 (≈ 122 µM) | 12.5 (≈ 30.4 µM) | 12.5 (≈ 30.4 µM) | 50 (≈ 122 µM) | 200 (≈ 486 µM) | 12.5 (≈ 30.4 µM) |  | 50 (≈ 122 µM) |  |  | 50 (≈ 122 µM) | 100 (≈ 243 µM) | 100 (≈ 243 µM) |  |  |  |
| NC1CCN(c2cc3c(cc2F)c(=O)c(C(=O)O)cn3-c2ccc(F)cc2)C1 (configuration not stated) | 0.1 (≈ 0.259 µM) | 0.05 (≈ 0.13 µM) | 0.05 (≈ 0.13 µM) | 0.05 (≈ 0.13 µM) | 0.2 (≈ 0.519 µM) | 0.2 (≈ 0.519 µM) | 0.02 (≈ 0.0519 µM) |  | 0.02 (≈ 0.0519 µM) |  |  | 0.05 (≈ 0.13 µM) | 0.78 (≈ 2.02 µM) | 0.2 (≈ 0.519 µM) |  |  |  |
| CN1CCN(c2cc3c(cc2F)c(=O)c(C(=O)O)cn3-c2ccccc2F)CC1 | 12.5 (≈ 31.3 µM) | 1.56 (≈ 3.91 µM) | 1.56 (≈ 3.91 µM) | 1.56 (≈ 3.91 µM) | 0.78 (≈ 1.95 µM) | 6.2 (≈ 15.5 µM) | 0.39 (≈ 0.976 µM) |  | 0.78 (≈ 1.95 µM) |  |  | 0.78 (≈ 1.95 µM) | 12.5 (≈ 31.3 µM) | 6.2 (≈ 15.5 µM) |  |  |  |
| CN1CCN(c2cc3c(cc2F)c(=O)c(C(=O)O)cn3-c2ccc(F)cc2)CC1 [DIFLOXACIN] | 1.56 (≈ 3.91 µM) | 0.39 (≈ 0.976 µM) | 0.2 (≈ 0.501 µM) | 0.2 (≈ 0.501 µM) | 0.2 (≈ 0.501 µM) | 1.56 (≈ 3.91 µM) | 0.1 (≈ 0.25 µM) | 0.2 (≈ 0.501 µM) | 0.2 (≈ 0.501 µM) | 1.6 |  | 0.78 (≈ 1.95 µM) | 1.56 (≈ 3.91 µM) | 1.56 (≈ 3.91 µM) |  | 3.1 |  |
| O=C(O)c1cn(-c2ccc(F)cc2)c2cc(N3CCC(O)CC3)c(F)cc2c1=O | 1.56 (≈ 3.9 µM) | 0.39 (≈ 0.974 µM) | 0.1 (≈ 0.25 µM) | 0.1 (≈ 0.25 µM) | 1.56 (≈ 3.9 µM) | 6.2 (≈ 15.5 µM) | 0.39 (≈ 0.974 µM) |  | 0.39 (≈ 0.974 µM) |  |  | 1.56 (≈ 3.9 µM) | 1.56 (≈ 3.9 µM) | 3.1 (≈ 7.74 µM) |  |  |  |
